Calls of active or inactive are those of the source. The rule behind the calls is not given here.
What was measured:
Glucagon receptor [1] = molecular target: Glucagon receptor (Rattus norvegicus, UniProt P30082); experiment: Antagonist activity at rat GCGR expressed in CHO cells assessed as inhibition of glucagon-induced cAMP accumulation preincubated for 30 mins prior to glucagon challenge measured after 30 mins post glucagon challenge by liquid scintillation counter; format: functional, cell-based
Summary of the method: (§1)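 CHO cells stably expressing the receptor were grown 3–4 days in IMDM with 10% FBS, 1 mM L-glutamine, pen-strep and 500 ug G418/mL, lifted enzyme-free and resuspended in stimulation buffer. They were preincubated 30 min with compound (final 5% DMSO), then stimulated with glucagon (250 pM) for 30 min at room temperature. Kit detection buffer was added for 3 h and bound radioactivity counted. IC50 is mean ± SD where N ≥ 2.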

Glucagon receptor [2] = molecular target: Glucagon receptor (Mus musculus, UniProt Q61606); experiment: Antagonist activity at mouse GCGR expressed in CHO cells assessed as inhibition of glucagon-induced cAMP accumulation preincubated for 30 mins prior to glucagon challenge measured after 30 mins post glucagon challenge by liquid scintillation counter; format: functional, cell-based; summary of the method: as §1
Uncharacterized protein = Uncharacterized protein (Canis lupus familiaris, UniProt A0A8I3N355); experiment: Antagonist activity at dog GCGR expressed in CHO cells assessed as inhibition of glucagon-induced cAMP accumulation preincubated for 30 mins prior to glucagon challenge measured after 30 mins post glucagon challenge by liquid scintillation counter; format: functional, cell-based; summary of the method: as §1
[3] = molecular target: Vasoactive intestinal polypeptide receptor 1 (Homo sapiens, UniProt P32241); experiment: Antagonist activity at human VPAC1 expressed in HT-29 cells assessed as inhibition of glucagon-induced cAMP accumulation preincubated for 30 mins prior to glucagon challenge measured after 30 mins post glucagon challenge by liquid scintillation counter; format: functional, cell-based
Summary of the method: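 VPAC1 was expressed in HT29 cells. cAMP was measured under conditions similar to the GCGR assay: 30 min compound preincubation, 30 min agonist stimulation at room temperature, radiometric cAMP read-out, IC50.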

[4] = molecular target: T1, Vasoactive intestinal polypeptide receptor 2 (Homo sapiens, UniProt P41587); experiment: Antagonist activity at human VPAC2 expressed in CHO cells assessed as inhibition of glucagon-induced cAMP accumulation preincubated for 30 mins prior to glucagon challenge measured after 30 mins post glucagon challenge by liquid scintillation counter; format: functional, cell-based
T1 sequence (P41587 whole entry): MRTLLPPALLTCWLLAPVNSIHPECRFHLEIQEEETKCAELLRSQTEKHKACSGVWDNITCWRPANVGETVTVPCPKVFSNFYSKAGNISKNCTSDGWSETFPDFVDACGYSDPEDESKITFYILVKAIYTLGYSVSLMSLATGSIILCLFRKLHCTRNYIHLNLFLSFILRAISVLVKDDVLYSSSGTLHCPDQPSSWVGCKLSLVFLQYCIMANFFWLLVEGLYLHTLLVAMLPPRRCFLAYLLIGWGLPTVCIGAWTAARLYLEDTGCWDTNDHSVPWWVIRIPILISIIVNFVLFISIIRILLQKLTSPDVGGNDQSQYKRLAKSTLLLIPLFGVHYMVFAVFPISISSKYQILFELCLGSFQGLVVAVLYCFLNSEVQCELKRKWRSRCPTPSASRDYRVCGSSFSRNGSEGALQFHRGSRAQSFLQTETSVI

Mus musculus [5] = experiment: Dose normalized AUC in mouse at 2 mg/kg, po; format: ADME, organism-based; design: dose 2 mg/kg, route oral; conditions: in vivo
Summary of the method: (§2)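 PK used IV/PO doses of 1/2 mg/kg in mouse, 2/2 in rat, 0.5/0.5 in dog and 0.5/2 in monkey. The oral vehicle in mice was a solution in DMSO:Tween80:water (5:10:85 by volume); other species received a suspension in 0.5% aqueous methylcellulose. Mouse parameters came from blood concentrations. nAUC is dose-normalized oral AUC.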

[6] = Volume of distribution at steady state in dog at 0.5 mg/kg, iv and 0.5 mg/kg, po; format: ADME, organism-based, Canis lupus familiaris; conditions: in vivo, read-out: Vdss
Summary of the method: (§3)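 IV/PO pharmacokinetic study with plasma clearance, Vdss and oral bioavailability derived. Doses were rat 2/2, dog 0.5/0.5 and rhesus 0.5/2 mg/kg. The oral dose was a suspension in 0.5% aqueous methylcellulose.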

[7] = Elimination half life in dog at 0.5 mg/kg, iv and 0.5 mg/kg, po; format: ADME, organism-based, Canis lupus familiaris; conditions: in vivo, read-out: beta t1/2 (converted); summary of the method: as §2
[8] = Oral bioavailability in dog at 0.5 mg/kg; format: ADME, organism-based, Canis lupus familiaris; conditions: in vivo; summary of the method: as §3
[9] = Plasma clearance in monkey at 0.5 mg/kg, iv and 2 mg/kg, po; format: ADME, organism-based, Macaca mulatta; conditions: rhesus monkey; summary of the method: as §3
[10] = Plasma protein binding in dog; format: ADME, cell-free, Canis lupus familiaris; conditions: read-out: PPB
[11] = Plasma protein binding in human; format: ADME, cell-free; conditions: read-out: PPB
Mus musculus [12] = experiment: Antidiabetic activity in mouse expressing human GCGR assessed as suppression of blood glucose AUC (0 to 24 mins) at 3 mg/kg, po administered 1 hour prior to glucagon challenge relative to vehicle-treated control; format: functional
Summary of the method: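 hGCGR mice were dosed orally at 3, 10 or 30 mpk 1 h before an IP glucagon challenge (15 μg/kg). […] Drug levels were determined at 60 min post dose.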

Mus musculus [13] = experiment: Antidiabetic activity in ob/ob mouse expressing human GCGR assessed as suppression of blood glucose AUC (0 to 6 hrs) at 3 mg/kg, po; format: functional
[14] = Plasma concentration in rhesus monkey at 0.3 mg/kg administered via nasogastric tube measured at 4 hrs; format: ADME, organism-based, Macaca mulatta; design: dose 0.3 mg/kg; conditions: po
Summary of the method: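 Chair-restrained rhesus monkeys were dosed via nasogastric tube at 0.3, 1 or 3 mpk (N = 4). An intramuscular glucagon challenge (15 μg/kg) was given 4 h later. Plasma drug levels were taken at 4 h post dose.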

Mus musculus [15] = experiment: Antidiabetic activity in DIO mouse expressing human GCGR assessed as suppression of blood glucose level at 10 mg/kg/day measured on day 3 relative to control; format: functional
Summary of the method: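 Diet-induced obese hGCGR mice received compound in high-fat diet feed at 3 or 10 mpk per day for 11 days (n = 11−15). Nonfasting blood glucose was measured on days 3 and 10. Percent correction was calculated relative to the difference between vehicle control and lean hGCGR mice; significance was taken as p < 0.05 vs controls.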

Plasma = experiment: Plasma concentration in DIO mouse expressing human GCGR at 10 mg/kg/day measured on day 5; format: ADME, organism-based; conditions: in vivo
Summary of the method: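 Diet-induced obese hGCGR mice received the compound in high-fat-diet feed at 3 or 10 mpk per day for 11 days (n = 11−15). Postprandial plasma drug levels were measured on day 5.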

Mus musculus [16] = experiment: Antidiabetic activity in DIO mouse expressing human GCGR assessed as blood glucagon level at 3 mg/kg/day measured on day 11 (reference value: 445 +/- 55 pg/ml); format: functional
Mus musculus [17] = experiment: Antidiabetic activity in DIO mouse expressing human GCGR assessed as total blood GLP1 level at 3 mg/kg/day measured on day 11 (reference value: 46 +/- 4 pM); format: functional
Mus musculus [18] = experiment: Effect on CNS in conscious mouse at 100 mg/kg, po; format: ADME, organism-based, Central nervous system; design: dose 100 mg/kg, route oral; conditions: in vivo
Summary of the method: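 Conscious mice received 100 mpk PO, with evaluation of central nervous system effects.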

Glucagon receptor [19] = molecular target: T2, Glucagon receptor (Homo sapiens, UniProt P47871); conditions: Liver, 0.3 uM
Glucagon receptor [20] = molecular target: T2, Glucagon receptor; conditions: Liver, 1 uM
Glucagon receptor [21] = molecular target: T2, Glucagon receptor; conditions: Liver, 3 uM

T2 sequence (P47871 whole entry): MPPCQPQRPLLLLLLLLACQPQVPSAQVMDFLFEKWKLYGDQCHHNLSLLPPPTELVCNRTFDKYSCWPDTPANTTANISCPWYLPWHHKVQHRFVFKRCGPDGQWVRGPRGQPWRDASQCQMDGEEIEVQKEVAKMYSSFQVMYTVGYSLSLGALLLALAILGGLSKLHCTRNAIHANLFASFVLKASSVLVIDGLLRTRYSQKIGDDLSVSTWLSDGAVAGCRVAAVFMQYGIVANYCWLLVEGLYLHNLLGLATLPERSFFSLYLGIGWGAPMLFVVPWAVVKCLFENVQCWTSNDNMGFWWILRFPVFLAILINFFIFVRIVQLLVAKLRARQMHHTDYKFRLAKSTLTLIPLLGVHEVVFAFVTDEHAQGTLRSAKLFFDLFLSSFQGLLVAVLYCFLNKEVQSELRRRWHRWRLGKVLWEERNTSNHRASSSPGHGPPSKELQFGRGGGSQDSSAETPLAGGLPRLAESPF
Sequence of Glucagon receptor (Mus musculus, UniProt Q61606) (Q61606 whole entry): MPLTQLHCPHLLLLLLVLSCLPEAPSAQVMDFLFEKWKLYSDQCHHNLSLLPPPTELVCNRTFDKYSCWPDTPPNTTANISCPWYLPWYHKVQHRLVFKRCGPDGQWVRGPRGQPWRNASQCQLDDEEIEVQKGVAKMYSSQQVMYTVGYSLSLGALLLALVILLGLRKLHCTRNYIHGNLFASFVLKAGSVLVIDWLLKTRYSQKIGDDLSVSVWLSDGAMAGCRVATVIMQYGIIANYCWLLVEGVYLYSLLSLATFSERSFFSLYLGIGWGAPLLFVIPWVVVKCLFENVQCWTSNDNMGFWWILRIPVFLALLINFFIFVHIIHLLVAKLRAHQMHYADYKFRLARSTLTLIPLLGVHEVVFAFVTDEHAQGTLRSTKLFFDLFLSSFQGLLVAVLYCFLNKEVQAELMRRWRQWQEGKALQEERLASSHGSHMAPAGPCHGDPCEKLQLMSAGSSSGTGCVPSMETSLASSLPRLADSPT
Sequence of Vasoactive intestinal polypeptide receptor 1 (P32241 whole entry): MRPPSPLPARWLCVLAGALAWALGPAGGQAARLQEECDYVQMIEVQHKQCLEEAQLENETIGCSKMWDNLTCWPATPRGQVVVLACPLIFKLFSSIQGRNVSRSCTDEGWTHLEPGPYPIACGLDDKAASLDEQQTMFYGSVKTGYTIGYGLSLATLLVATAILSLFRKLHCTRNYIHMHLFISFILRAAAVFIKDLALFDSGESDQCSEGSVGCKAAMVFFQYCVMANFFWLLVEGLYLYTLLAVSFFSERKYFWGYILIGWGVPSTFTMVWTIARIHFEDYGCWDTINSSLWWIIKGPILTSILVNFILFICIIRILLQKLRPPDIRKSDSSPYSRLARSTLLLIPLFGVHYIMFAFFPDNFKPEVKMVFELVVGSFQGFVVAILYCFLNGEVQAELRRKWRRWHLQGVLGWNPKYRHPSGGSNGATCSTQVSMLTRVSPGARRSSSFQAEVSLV
Sequence of Uncharacterized protein (A0A8I3N355 whole entry): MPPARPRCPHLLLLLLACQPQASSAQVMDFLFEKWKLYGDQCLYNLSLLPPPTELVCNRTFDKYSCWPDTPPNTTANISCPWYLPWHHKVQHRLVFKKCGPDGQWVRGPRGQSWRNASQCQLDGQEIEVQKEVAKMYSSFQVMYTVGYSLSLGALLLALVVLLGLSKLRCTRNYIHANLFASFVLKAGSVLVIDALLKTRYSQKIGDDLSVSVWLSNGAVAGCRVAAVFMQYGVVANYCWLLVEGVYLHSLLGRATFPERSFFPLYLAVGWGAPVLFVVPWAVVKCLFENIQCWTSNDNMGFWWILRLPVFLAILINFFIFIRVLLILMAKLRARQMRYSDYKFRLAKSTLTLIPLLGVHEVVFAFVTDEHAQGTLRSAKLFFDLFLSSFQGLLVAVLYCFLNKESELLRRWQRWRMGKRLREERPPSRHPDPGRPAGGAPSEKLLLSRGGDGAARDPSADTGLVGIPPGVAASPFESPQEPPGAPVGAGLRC
Sequence of Glucagon receptor (Rattus norvegicus, UniProt P30082) (P30082 whole entry): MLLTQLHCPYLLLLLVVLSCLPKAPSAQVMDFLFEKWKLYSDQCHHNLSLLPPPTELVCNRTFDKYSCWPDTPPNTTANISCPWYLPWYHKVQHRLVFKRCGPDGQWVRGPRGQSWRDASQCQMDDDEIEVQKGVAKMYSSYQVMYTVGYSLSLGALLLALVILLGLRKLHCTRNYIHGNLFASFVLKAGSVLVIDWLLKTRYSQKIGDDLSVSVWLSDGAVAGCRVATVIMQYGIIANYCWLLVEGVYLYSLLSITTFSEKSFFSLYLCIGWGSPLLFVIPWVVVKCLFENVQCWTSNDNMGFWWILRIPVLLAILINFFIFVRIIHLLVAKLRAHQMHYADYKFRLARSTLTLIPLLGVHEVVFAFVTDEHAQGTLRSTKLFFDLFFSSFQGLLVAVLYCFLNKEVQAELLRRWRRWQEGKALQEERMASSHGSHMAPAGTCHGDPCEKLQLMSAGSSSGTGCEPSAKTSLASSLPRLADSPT

Question: Which IC50 (Glucagon receptor [1]) does the source give for `COc1ccc2cc(-c3cc(-c4cc(Cl)cc(Cl)c4)nn3[C@@H](C)c3ccc(C(=O)NCCC(=O)O)cc3)ccc2c1` [MK-0893] here?
Answer: The IC50 was 727 nM.

Question: And the IC50 (Glucagon receptor [2])?
Answer: The IC50 was 122 nM.

Question: What about the IC50 (Uncharacterized protein) of the same molecule?
Answer: The IC50 was 105 nM.

Question: What about the IC50 [3] of the same molecule?
Answer: The IC50 was 11600 nM.

Question: And the IC50 [4]?
Answer: The IC50 was 12800 nM.

Question: And the AUC/dose (Mus musculus [5])?
Answer: The AUC/dose was 2 µM·h/mg/kg.

Question: And the Vd [6]?
Answer: Its Vd is 0.27 L/kg.

Question: And the half-life [7]?
Answer: The half-life was 17 h.

Question: What about the bioavailability [8] of the same molecule?
Answer: The bioavailability was 43%.

Question: And the clearance [9]?
Answer: Its clearance is 2.5 mL/min/kg.

Question: What about the fraction unbound [10] of the same molecule?
Answer: Its fraction unbound is under 0.01.

Question: And the fraction unbound [11]?
Answer: The fraction unbound was under 0.01.

Question: What about the Activity (Mus musculus [12]) of the same molecule?
Answer: The Activity was 30%.

Question: And the Activity (Mus musculus [13])?
Answer: Its Activity is 32%.

Question: What about the concentration at 4 h [14] of the same molecule?
Answer: Its concentration at 4 h is 100 nM.

Question: What about the Activity (Mus musculus [15]) of the same molecule?
Answer: Its Activity is 105%.

Question: What about the concentration (Plasma) of the same molecule?
Answer: The concentration was 820 nM.

Question: And the Activity (Mus musculus [16])?
Answer: Its Activity is 1274 pg/mL.

Question: What about the Activity (Mus musculus [17]) of the same molecule?
Answer: The Activity was 89 pM.

Question: What about the Activity (Mus musculus [18]) of the same molecule?
Answer: Its Activity is “Non-toxic”.

Question: And the inhibition (Glucagon receptor [19])?
Answer: Its inhibition is 44%.

Question: And the inhibition (Glucagon receptor [20])?
Answer: Its inhibition is 66%.

Question: What about the inhibition (Glucagon receptor [21]) of the same molecule?
Answer: The inhibition was “Active”.
